Arbovirus anti: blocks arbovirus infection. inhibition, % at 10 µM. AID 1251. 200,000 tested, 0.37% active. arbovirus infection cell-based antiviral screen; in the data active means inhibition above about 30%
Wee1 stabilizer: human Wee1 degradation inhibition, primary screen | 220,000 tested, 1.2% active | P30291 | HeLa Luc-Wee1K328M stability, luciferase luminescence; 100% = proteasome inhibitor MG132 effect | reporter increase, % at 5 µM;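 active means activation above the mean of all tested compounds plus 3 SD, set per screening run, cut at about 8.8% in these data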;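 further: cells exposed to compound for 20 h before luminescence read; 0% = DMSO alone and 100% = MG132 at 30 µM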
Rad51 HR inh: blocks human Rad51 in homologous recombination; Q06609; hRad51 DNA strand exchange, fluorescence dequenching; inhibition, % at 10 µM; 200,000 tested, 0.085% active; AID 1385;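 active means inhibition above 40% at the single screening dose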;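 further: 0% = DMSO control wells and 100% = blanks with heterologous ssDNA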
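System: human Rad51 nucleoprotein filaments preassembled on unlabelled ssDNA. Reagent: labelled 47-mer dsDNA for strand exchange. Schedule: 30-min compound preincubation and 15-min exchange, both room temperature. Measured by: FRET fluorescence dequenching, excitation 485 nm, emission 520 nm. Read-out: Fluorescence-based percent inhibition, control- and blank-normalised. Benchmarks: plate controls and plate blanks.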
CHOP inh: blocks CHOP induction under ER stress; 220,000 tested, 3.8% active; CHO-K1 CHOP-promoter luciferase, tunicamycin-induced, 15-18 h; inhibition, % at 10 µM;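 active means compounds that reduced the stress-induced luciferase reporter signal by more than about 70% of percent inhibition, limit read from the data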;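 further: 0% = tunicamycin plus vehicle and 100% = wells without tunicamycin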
PKD1 kinase inh: PKD1 (human) kinase inhibition; inhibition, % (no concentration beside the values); 200,000 tested, 0.056% active; Q15139; AID 797; PKD1 kinase fluorescence polarization assay
Target sequence (Q15139 whole entry, looked up): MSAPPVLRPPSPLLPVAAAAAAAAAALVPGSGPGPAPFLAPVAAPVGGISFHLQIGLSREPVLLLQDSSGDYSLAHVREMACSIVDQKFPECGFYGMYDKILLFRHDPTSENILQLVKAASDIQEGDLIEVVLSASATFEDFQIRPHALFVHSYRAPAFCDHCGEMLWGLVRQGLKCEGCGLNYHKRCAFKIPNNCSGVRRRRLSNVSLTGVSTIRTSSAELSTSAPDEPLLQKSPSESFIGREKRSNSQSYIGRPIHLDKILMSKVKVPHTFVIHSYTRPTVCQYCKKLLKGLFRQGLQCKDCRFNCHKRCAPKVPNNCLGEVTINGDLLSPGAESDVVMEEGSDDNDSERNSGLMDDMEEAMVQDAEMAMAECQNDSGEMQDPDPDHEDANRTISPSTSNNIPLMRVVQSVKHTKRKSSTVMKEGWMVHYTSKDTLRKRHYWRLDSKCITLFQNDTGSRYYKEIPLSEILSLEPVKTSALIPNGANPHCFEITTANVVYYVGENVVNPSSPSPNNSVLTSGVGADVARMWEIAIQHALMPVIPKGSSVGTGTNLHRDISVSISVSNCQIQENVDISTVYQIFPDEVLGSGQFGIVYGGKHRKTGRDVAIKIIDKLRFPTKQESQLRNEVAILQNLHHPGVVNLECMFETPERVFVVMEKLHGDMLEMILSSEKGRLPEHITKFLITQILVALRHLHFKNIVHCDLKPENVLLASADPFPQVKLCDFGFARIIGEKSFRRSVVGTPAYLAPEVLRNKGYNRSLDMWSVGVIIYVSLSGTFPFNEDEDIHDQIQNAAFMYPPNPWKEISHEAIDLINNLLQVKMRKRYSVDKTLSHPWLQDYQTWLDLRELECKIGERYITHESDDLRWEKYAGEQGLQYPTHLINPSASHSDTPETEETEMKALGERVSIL
L major viab: inhibitors of Leishmania major promastigote growth. Leishmania major promastigotes, resazurin fluorescence viability. inhibition, % at 10 µM. 200,000 tested, 9% active. AID 1063;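 further: promastigotes grown with compound for 44 hours at 28 °C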
The depositor's hits bear a star; / = no result shown. The list is not random: actives were taken first. Their share in the collection is about 12%. Unless noted, no stated cut-off is given here; in the data, active means inhibition above about 50%; inactive means the rest.

SMILES | Arbovirus anti | Wee1 stabilizer | Rad51 HR inh | CHOP inh | PKD1 kinase inh | L major viab
CC(C)c1ccc(C(=O)NN2C(=O)C3CCCCC3C2=O)cc1 (stereo unspecified) | 10.0 | 2.2 | / | -38.1 | 11.3 | 7.7
Cc1onc(NC(=O)c2ccc(Cl)cc2Cl)c1Br | -1.4 | -2.3 | 4.8 | -3.8 | -3.0 | 3.2
O=C(Nc1ncccn1)c1cc(-c2ccc(F)cc2)nc2ccccc12 | -3.8 | 0.2 | 5.9 | -1.9 | -7.5 | 11.2
C=C(C)CSc1nnc(CCCCCNC(=O)OC(C)(C)C)o1 | / | -2.2 | / | 27.5 | / | /
CCN(CC(=O)Nc1ccccc1Br)C1CCCCC1 | 14.6 | -2.5 | 0.4 | 72.6* | 0.2 | 11.8
O=C(Nc1ccccc1)c1ccccc1C(=O)N1CCCCC1 | 17.3 | -3.8 | 2.5 | 25.5 | -0.9 | -7.2
CN=C1SC(CC(=O)Nc2ccccc2F)C(=O)N1/N=C/c1ccc(O)c(OC)c1 (stereo unspecified) | -2.4 | -2.9 | 1.3 | 22.3 | -8.4 | -1.0
CCn1cc(C(=O)OCC(=O)OC2CC(C)CCC2C(C)C)c(=O)c2ccc(C)nc21 (stereo unspecified) | 4.5 | 7.8 | -6.3 | 88.6* | -4.5 | 79.4*
Cc1c(C2=CCN(S(=O)(=O)c3ccc(Br)cc3)CC2)c2ccccc2n1C | 0.8 | -0.8 | -40.1 | 22.9 | -4.7 | 63.6*
CC(C)c1ccc(-c2nc(N3CCCCCC3)nc3n[nH]c(N)c23)cc1 | -3.5 | -0.6 | -3.7 | 80.4* | -11.1 | 2.2
Cc1ccc(NC(=O)CN(C)C(=O)/C=C/c2cccs2)cc1 | 7.1 | 5.7 | / | 7.3 | -0.9 | -3.2
C=C(C)CNC(=S)N/N=C/C1=CCC2CC1C2(C)C (stereo unspecified) | 16.3 | -0.9 | 0.1 | 83.7* | -0.2 | 99.7*
COc1ccc(CC2(CO)CCN(Cc3ccncc3)CC2)cc1 | 1.7 | -3.0 | -3.9 | 1.8 | 3.5 | 88.5*
O=C(Nc1ccc([N+](=O)[O-])cc1)C1CC1(c1ccccc1)c1ccccc1 (stereo unspecified) | 6.6 | 3.5 | -1.6 | 50.0 | -5.5 | 2.0
CCOc1nc(Nc2ccc(OC)c(Cl)c2)nc(N2CCN(c3ccc(OC)cc3)CC2)n1 | -7.7 | -3.0 | -0.9 | 73.5* | -6.4 | 71.8*
CC(C)n1nc(Cc2cccc3ccccc23)c(C#N)c1N | / | / | 0.4 | / | / | /
COc1ccc(-c2[nH]c(-c3ccc(C)cc3)nc2SCC(=O)NC2CCCC2)cc1 | -18.4 | -2.2 | -7.1 | 52.4 | 7.9 | 84.0*
C=CCNC(=O)CN1C(=O)C2C3c4ccccc4C(c4ccccc43)C2C1=O (stereo unspecified) | 2.1 | -2.4 | -3.8 | 19.7 | 2.5 | 12.2
CCOC(=S)SCC(=O)Nc1nc(-c2ccc(Br)cc2)cs1 | -27.2 | 2.2 | / | 81.7* | 1.1 | 11.3
CC(NS(=O)(=O)c1ccc(CCC(=O)NCc2cccnc2)cc1)c1ccccc1 (stereo unspecified) | 0.3 | 0.1 | -2.9 | 11.2 | 1.8 | 73.6*
CC(C)CCNC(=O)CCCc1ccccc1 | -7.2 | -4.3 | -15.4 | -13.7 | -2.5 | -3.1
COc1ccc(NC(=O)Cn2nnc(C(=O)NCc3ccccc3OC)c2N)cc1Cl | -2.8 | -3.0 | -5.2 | 71.8* | -4.6 | -3.5
COc1ccc(NC(=S)N2CCN(C(=O)C3CCCO3)CC2)c(OC)c1 (stereo unspecified) | 0.9 | 0.4 | 9.3 | -25.7 | 4.9 | 24.9
O=S(=O)(Nc1cc2nc3ccccc3nc2n1Cc1ccccc1)c1ccc(Cl)cc1 | -31.1 | -1.9 | -55.2 | 92.5* | -5.7 | 8.1
CCn1c(O)c(N=NC(=O)c2ccc(CSc3nncn3C)cc2)c2ccccc21 | -5.6 | 2.5 | 9.6 | 12.9 | -6.3 | 30.3
SMILES | Arbovirus anti | Wee1 stabilizer | Rad51 HR inh | CHOP inh | PKD1 kinase inh | L major viab
O=C(Nc1ccc(Cc2ccncc2)cc1)c1ccc(S(=O)(=O)N2CCOCC2)cc1 | 0.2 | -0.7 | -5.6 | 22.9 | -9.0 | 99.1*
Cc1nnc(SCC(=O)NC(=O)Nc2ccc3c(c2)OCCO3)n1N | / | -1.0 | -14.1 | 12.6 | / | /
COC(=O)c1cccn(CC(=O)c2ccc(Cl)cc2)c1=O | 3.7 | 1.0 | 5.0 | 1.2 | -3.8 | -6.4
COC(=O)CN1C(=S)N(c2ccc(Cl)cc2)C(=O)C1CC(=O)Nc1ccccc1 (stereo unspecified) | -1.6 | 1.4 | -2.9 | 42.2 | -5.7 | 64.2*
CCOC(=O)Cn1c(=N)n(Cc2ccccc2)c2ccccc21 | 4.3 | 3.1 | 5.6 | 7.1 | 3.3 | -2.2
CCOc1cc(N2CCOCC2)c(OCC)cc1NC(=O)CN1CCCC1 | -1.7 | -0.3 | 1.2 | 13.4 | 2.4 | -0.4
COc1cscc1C(N)=O | / | 1.9 | 13.4 | 10.4 | / | /
NS(=O)(=O)c1ccccc1 | / | 14.3* | -6.7 | 7.2 | / | /
CCc1ccc2c(c1)C(O)(CC(=O)c1cccs1)C(=O)N2 (stereo unspecified) | -3.0 | 9.8* | 9.4 | 11.6 | 0.5 | -14.5
Cc1cc(C(=O)OCC(=O)c2ccc(Br)s2)no1 | 3.5 | 2.5 | 0.3 | -27.0 | -2.5 | -1.4
Fc1ccc(-c2nnc(Cc3ccc(Cl)cc3)o2)cc1 | / | 4.8 | -8.3 | -29.6 | / | /
CC1(C)Cc2cccc(OCC(=O)OCC(=O)Nc3cccc(S(N)(=O)=O)c3)c2O1 | / | 3.5 | -31.1 | -24.3 | / | /
CCOC(=O)CSc1c(-c2ccccc2)c2cc(Cl)ccc2[nH]c1=O | 16.2 | 0.9 | 7.5 | 90.7* | -0.8 | 3.1
CC(C)CCNc1ncnc2c1nnn2Cc1ccccc1Cl | -6.8 | -0.2 | 3.3 | 78.6* | -0.3 | 20.0
COc1cccc(CN2CCNC(=O)C2CC(=O)NCCOc2cccnc2)c1 (stereo unspecified) | -4.5 | 1.3 | 10.3 | -9.4 | -2.3 | -2.4
O=C(N/N=C/c1ccc(-c2cccc([N+](=O)[O-])c2)o1)c1ccc([N+](=O)[O-])cc1 | -1.7 | 9.2* | -5.5 | 3.6 | -7.4 | 64.0*
CCOC(=O)c1sc(NC(=O)C(C)Sc2nnc(N)s2)nc1C (stereo unspecified) | 0.5 | 1.0 | -0.8 | 2.8 | -11.7 | -2.7
CCN1CCN(c2cc(C)c3cc(NC(=S)N(CC)CC)ccc3n2)CC1 | 7.5 | 1.4 | -3.3 | 1.5 | 2.4 | 7.4
O=C(CCCN1C(=O)/C(=C/c2ccccc2Cl)SC1=S)Nc1ccccn1 | 3.6 | 0.2 | / | 91.2* | 1.7 | 18.4
COCCCNC(=O)c1ccc(-n2nc(C(F)(F)F)cc2-c2cccs2)cc1 | -26.6 | -1.3 | -15.9 | 40.8 | -7.8 | 6.5
CCOC(=O)c1c(C)oc2c1cc(O)c1ccccc12 | -7.0 | -1.7 | 1.0 | 77.3* | -4.7 | -7.3
CCN(CC)S(=O)(=O)c1cccc(-c2n[nH]c(=S)n2/N=C/c2ccc(Br)cc2)c1 | 16.7 | -0.2 | / | 89.8* | -2.1 | -12.8
O=C(Nc1ncccc1Cl)C(Sc1ccccc1)c1ccccc1 (stereo unspecified) | 2.3 | -2.8 | -6.1 | 75.4* | -11.9 | 3.6
CCC(C)(C)NC(=O)C(c1ccc(C)o1)N(Cc1cccs1)C(=O)Cn1nnc2ccccc21 (stereo unspecified) | -22.5 | -0.7 | 8.8 | 76.7* | -12.1 | 36.2
Cn1c(Cl)cnc1C1CC(=O)c2cc(Cl)ccc2O1 (stereo unspecified) | -35.3 | -2.4 | 2.8 | -36.8 | -0.8 | 100.4*
